Reference: ChEMBL document CHEMBL3862011, “Neuroprotective effects of benzyloxy substituted small molecule monoamine oxidase B inhibitors in Parkinson's disease” (Bioorg Med Chem, 2016)

Key:
[1] = target: T1, Amine oxidase [flavin-containing] A (Homo sapiens, UniProt P21397)
T1 sequence (P21397 whole entry): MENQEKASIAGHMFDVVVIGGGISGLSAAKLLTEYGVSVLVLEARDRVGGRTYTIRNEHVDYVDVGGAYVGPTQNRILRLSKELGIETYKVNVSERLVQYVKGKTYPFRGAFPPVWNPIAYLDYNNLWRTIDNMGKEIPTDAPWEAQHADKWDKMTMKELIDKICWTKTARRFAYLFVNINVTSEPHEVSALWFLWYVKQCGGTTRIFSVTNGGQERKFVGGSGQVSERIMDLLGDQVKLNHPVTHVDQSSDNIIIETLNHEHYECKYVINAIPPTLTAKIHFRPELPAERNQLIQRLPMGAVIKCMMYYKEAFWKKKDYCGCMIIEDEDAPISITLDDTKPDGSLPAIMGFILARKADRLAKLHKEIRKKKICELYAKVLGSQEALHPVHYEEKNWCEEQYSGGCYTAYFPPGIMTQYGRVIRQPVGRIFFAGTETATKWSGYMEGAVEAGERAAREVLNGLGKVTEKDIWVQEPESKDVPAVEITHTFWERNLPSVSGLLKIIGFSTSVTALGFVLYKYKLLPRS

[2] = Neuroprotective activity against 6-OHDA-induced toxicity in rat PC12 cells assessed as cell survival at 20 uM preincubated for 24 hrs followed by 6-OHDA addition measured after 24 hrs by MTT assay relative to control; type: functional; settings: PC-12, read-out: Survival
Outline: (§1)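 PC12 cells seeded 5×10^3/well, after 24 h given compound at 20 μM for 24 h at 37 °C, then exposed to 6-OHDA (40 μM) or rotenone (1 μM) for 24 h. […] Mean ± SEM of three independent experiments.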

in vitro = settings: PAMPA
[3] = Cytotoxicity against rat PC12 cells assessed as cell survival at 20 uM after 72 hrs by MTT assay relative to control; type: toxicity, PC-12; settings: read-out: Survival
[4] = Cytotoxicity against rat PC12 cells assessed as cell survival at 100 uM after 24 hrs by MTT assay relative to control; type: toxicity, PC-12; settings: read-out: Survival
[5] = Neuroprotective activity against rotenone-induced toxicity in rat PC12 cells assessed as cell survival at 20 uM preincubated for 24 hrs followed by rotenone addition measured after 24 hrs by MTT assay relative to control; type: functional; settings: PC-12, read-out: Survival
Outline: as §1

[6] = target: T1, Amine oxidase [flavin-containing] A; test: Inhibition of recombinant human MAO-A using kynuramine as substrate assessed as decrease in 4-hydroxyquinoline production incubated for 20 mins by fluorescence spectrophotometry

SMILES | IC50 [1] | viability at 20 µM [2] | Papp at 16 h, 100 ug/ml (in vitro) | viability at 72 h, 20 µM [3] | viability at 24 h, 100 µM [4] | viability at 20 µM [5] | IC50 [6]
CC1(C)CC(=O)c2ccc(OCc3ccc(F)cc3)cc2O1 | > 100 µM | 148% | 9.71 ×10⁻⁶ cm/s | 122% | 96.2% | 111% | –
O=C1CCc2ccc(OCc3cccc(Cl)c3)cc2N1 | > 100 µM | 121% | – | 97.2% | 76.1% | 110% | –
CC(=O)c1ccc(OCc2ccc(F)cc2)cc1F | > 100 µM | 105% | – | 123% | 106% | 114% | –
CC(=O)c1ccc(OCc2cccc(Cl)c2)cc1F | > 100 µM | 133% | – | – | 108% | 112% | –
CC(=O)c1ccc(OCc2cccc(F)c2)cc1O | > 100 µM | 133% | 15.9 ×10⁻⁶ cm/s | 115% | 107% | 106% | 50.7 µM
CC(=O)c1ccc(OCc2ccc(F)cc2)cc1O | 43.4 µM | 144% | 13.5 ×10⁻⁶ cm/s | 109% | 101% | 98.3% | 3.7 µM
O=c1ccoc2cc(OCc3cccc(Cl)c3)ccc12 | 23.6 µM | 117% | – | 119% | 73.5% | 101% | –
O=C1OCc2cc(OCc3ccc(Cl)cc3)ccc21 | 3.61 µM | 137% | – | 85.7% | 86.7% | 113% | –
Cc1c(C)c2ccc(OCc3ccc(F)c(F)c3)cc2oc1=O | – | 138% | – | 102% | 106% | 117% | –
O=C1CCc2ccc(OCc3cccc(Br)c3)cc2N1 | 49.2 µM | 112% | 8.89 ×10⁻⁶ cm/s | 108% | 80.2% | 134% | –
Cc1c(C)c2ccc(OCc3ccc(Cl)cc3)cc2oc1=O | – | 114% | – | 104% | 106% | 119% | –
CC(=O)c1cccc(OCc2ccc(Br)cc2)c1 | 53.7 µM | 109% | – | 107% | 122% | 105% | –
CC(=O)c1ccc(OCc2ccc(F)cc2)cc1 | > 100 µM | 116% | – | 123% | 105% | 88.6% | –
O=c1ccoc2ccc(OCc3ccc(F)cc3)cc12 | 13.6 µM | 115% | – | 109% | 85.2% | 106% | –
CC(=O)c1ccc(OCc2ccc(Cl)cc2)cc1O | 25.3 µM | 144% | 12.7 ×10⁻⁶ cm/s | 126% | 109% | 105% | –
CC(=O)c1ccc(OCc2ccc(Cl)cc2)cc1F | 89 µM | 142% | – | 113% | 105% | 101% | –

SMILES | IC50 [1] | viability at 20 µM [2] | Papp at 16 h, 100 ug/ml (in vitro) | viability at 72 h, 20 µM [3] | viability at 24 h, 100 µM [4] | viability at 20 µM [5] | IC50 [6]
CC1(C)CC(=O)c2ccc(OCc3ccc(Cl)cc3)cc2O1 | > 100 µM | 143% | – | 109% | 110% | 108% | –
O=c1ccoc2cc(OCc3ccc(C(F)(F)F)cc3)ccc12 | 18.9 µM | 123% | – | 110% | 81.2% | 110% | –
Cc1c(C)c2ccc(OCc3cccc(F)c3)cc2oc1=O | – | 130% | – | 108% | 109% | 115% | –
CC(=O)c1ccc(OCc2cccc(Cl)c2)cc1 | 88.4 µM | 123% | – | 116% | 118% | 95.8% | –
O=C1OCc2cc(OCc3ccc(F)cc3)ccc21 | 1.33 µM | 116% | – | 89.7% | 64.9% | 114% | –
CC(=O)c1ccc(OCc2cccc(Cl)c2)cc1O | 48 µM | 134% | – | 112% | 110% | 93.3% | 17.7 µM
O=C1OCc2cc(OCc3ccc(C(F)(F)F)cc3)ccc21 | 9.24 µM | 125% | – | 87.2% | – | 111% | –
O=C1CCCc2cc(OCc3ccc(Cl)cc3)ccc21 | 0.34 µM | 127% | – | 129% | 91.2% | 110% | –
O=c1ccoc2cc(OCc3ccc(F)cc3)ccc12 | 18.5 µM | 124% | – | 119% | 72.9% | 115% | –
C#CCN[C@@H]1CCc2ccccc21 [RASAGILINE] | – | 135% | – | 101% | 86.9% | 109% | –
CC(=O)c1ccc(OCc2cccc(F)c2)cc1F | > 100 µM | 116% | – | 119% | 118% | 109% | –
O=C1CCOc2cc(OCc3ccc(Cl)cc3)ccc21 | – | 143% | – | 115% | 98.6% | 111% | –
CC(=O)c1cccc(OCc2ccc(Cl)cc2)c1 | – | 132% | – | 102% | 117% | 109% | –
O=c1ccoc2ccc(OCc3ccc(Cl)cc3)cc12 | 4.52 µM | 122% | – | 108% | 85% | 115% | –
O=C1CCCc2cc(OCc3ccc(F)cc3)ccc21 | 1.29 µM | 139% | – | – | 83.3% | 95.9% | –
